Data on 5 compounds can be found in ChEMBL document CHEMBL1138093, “C-(4,5,6-trimethoxyindan-1-yl)methanamine: a mescaline analogue designed using a homology model of the 5-HT2A receptor” (J Med Chem, 2006).

Experiment [1] deals with 5-hydroxytryptamine receptor 2A (Rattus norvegicus) (UniProt P14842). Kind of experiment: (§1) Activity at rat 5HT2A receptor assessed as 5-HT-stimulated IP3 accumulation. It is filed as functional. The gist of the method:
(§2)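 Rat 5-HT2A-expressing stable cell line, seeded and assayed at 70% confluence. Cells were labeled 18-20 h with [3H]myoinositol at 1.0 µCi/mL, then pretreated 15 min with 10 µM pargyline/10 mM LiCl. Drug exposure was 30 min at 37 °C under 5% CO2. The assay was stopped with 10 mM formic acid, and [3H]inositol phosphates were isolated on Dowex-1 columns.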

The target in experiment [2] is T1, 5-hydroxytryptamine receptor 2A (Rattus norvegicus, UniProt P14842). The experiment is described as §1. It is filed as functional. The method, boiled down:
as §2

The target in experiment [3] is T1, 5-hydroxytryptamine receptor 2A. Kind of experiment: Displacement of [125I]DOI from rat 5HT2A receptor. The gist of the method: (§3)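 Stably transfected cells expressing rat 5-HT2A or 5-HT2C were serum-starved 5 h and pelleted. Binding used 50 mM Tris, 0.5 mM EDTA, 10 mM MgCl2, pH 7.4, incubated 60 min at 25 °C. Bound was separated by filtration onto PEI-soaked GF/B filters, then scintillation counting. Values came from competition curves.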

The target in experiment [4] is T2, 5-hydroxytryptamine receptor 2C (Rattus norvegicus, UniProt P08909).
T2 sequence (P08909 whole entry): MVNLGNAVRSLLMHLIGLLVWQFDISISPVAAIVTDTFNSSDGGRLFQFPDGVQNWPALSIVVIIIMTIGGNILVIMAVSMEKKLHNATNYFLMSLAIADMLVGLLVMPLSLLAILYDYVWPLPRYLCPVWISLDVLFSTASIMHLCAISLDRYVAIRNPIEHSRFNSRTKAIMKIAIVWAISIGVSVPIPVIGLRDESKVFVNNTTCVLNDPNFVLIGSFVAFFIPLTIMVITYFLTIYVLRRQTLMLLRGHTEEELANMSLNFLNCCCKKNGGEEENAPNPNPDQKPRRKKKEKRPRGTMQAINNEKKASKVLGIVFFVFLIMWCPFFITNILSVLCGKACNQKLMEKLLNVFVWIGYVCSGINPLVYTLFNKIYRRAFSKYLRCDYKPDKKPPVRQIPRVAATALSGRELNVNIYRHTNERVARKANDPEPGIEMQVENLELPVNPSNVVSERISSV
Kind of experiment: Displacement of [125I]DOI from rat 5HT2C receptor. The gist of the method:
as §3

The species entered for a further experiment is Rattus norvegicus. Kind of experiment: Hallucinogenic activity in rat. Conditions: for ED50: Rattus norvegicus. Type of experiment: functional. The gist of the method:
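Rats were trained to discriminate saline from LSD tartrate (186 nmol/kg ip). The read-out was presses on the drug lever. […] At least 59% gave partial substitution.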

The structures appear in SMILES notation.

5-hydroxytryptamine receptor 2A (Rattus norvegicus), sequence (P14842 whole entry): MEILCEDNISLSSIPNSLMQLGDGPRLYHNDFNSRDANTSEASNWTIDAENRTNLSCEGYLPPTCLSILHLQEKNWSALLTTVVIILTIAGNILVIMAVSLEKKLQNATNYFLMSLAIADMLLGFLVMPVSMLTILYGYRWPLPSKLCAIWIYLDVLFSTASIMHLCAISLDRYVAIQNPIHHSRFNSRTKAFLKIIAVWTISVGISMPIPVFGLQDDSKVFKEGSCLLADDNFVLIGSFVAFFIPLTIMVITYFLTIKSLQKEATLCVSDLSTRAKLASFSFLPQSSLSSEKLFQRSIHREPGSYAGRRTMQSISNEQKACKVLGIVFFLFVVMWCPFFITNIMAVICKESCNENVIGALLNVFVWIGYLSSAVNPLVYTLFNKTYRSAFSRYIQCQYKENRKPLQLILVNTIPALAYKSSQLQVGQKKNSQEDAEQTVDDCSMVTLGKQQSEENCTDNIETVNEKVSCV
T1 sequence (P14842 whole entry): as above

`COc1cc2c(c(OC)c1OC)CC[C@@H]2CN`: the Activity in experiment [1] turned out to be 59%. In experiment [2], the EC50 was more than 50000 nM. The compound also showed a Ki in experiment [3] of 1120 nM.

Regarding `COc1cc2c(c(OC)c1OC)CC[C@H]2CN`, in experiment [1], the Activity turned out to be 88%. For the same compound, the concentration for a half-maximal effect (EC50) in experiment [2] is 3200 nM. The inhibitory constant (Ki) in experiment [3] stood at 69 nM.

For the compound `COc1cc2c(c(OC)c1OC)CCC2CN` (racemic), the Activity in experiment [1] is 83%. Also, the EC50 in experiment [2] is 6100 nM. For the same compound, the inhibitory constant (Ki) turned out to be 60 nM in experiment [4] and 130 nM in experiment [3]. The compound also registered an ED5 in the experiment filed under Rattus norvegicus of 6.6 µmol/kg.

Take `CCN(CC)C(=O)[C@@H]1C=C2c3cccc4[nH]cc(c34)C[C@H]2N(C)C1` [LYSERGIDE]: in experiment [1], the Activity turned out to be 20%. Also, in the experiment filed under Rattus norvegicus, the median effective dose (ED50) came out at 0.037 µmol/kg.

`COc1cc(CCN)cc(OC)c1OC` [MESCALINE]: in experiment [1], the Activity came out at 86%. Further, the EC50 in experiment [2] was determined as 11300 nM. The inhibitory constant (Ki) in experiment [4] is 380 nM; in experiment [3], 360 nM. It took a dose of 34 µmol/kg to reach the 50% effect level in the experiment listed under Rattus norvegicus (ED50).
